NTR1 agonist = agonists of human neurotensin receptor NTR1 | activation, % at 20 µM | NTR1-U2OS beta-arrestin-GFP spot imaging, agonist mode | 330,000 compounds, 0.17% hits | AID 493036;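 active means activation at or above 40% of the spot to cytoplasm intensity ratio, with at least 20 cells analyzed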;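 further: 0% = DMSO without peptide and 100% = 100 nM NTR1 peptide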
Exocytosis inh = lytic granule exocytosis inhibition | TALL-104 LAMP-1 surface exposure, flow cytometry; cells stimulated with thapsigargin and PMA | 360,000 compounds, 0.66% hits | inhibition, % at 10 µM;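 active means inhibition above about 55%, limit read from the data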
MC4R barr agon = human MC4R agonism via beta-arrestin. P32245. U2OS MC4R beta-arrestin complementation, luminescence; percent of melanotan II response, DMSO zero. activation, % at 8.9 µM. 360,000 compounds, 0.98% hits. AID 540308;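 active means activation above a per-plate cutoff, the mean activation of sample wells on that plate plus 3 SD, cut at about 8% in these data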
Target sequence (P32245 whole entry, looked up): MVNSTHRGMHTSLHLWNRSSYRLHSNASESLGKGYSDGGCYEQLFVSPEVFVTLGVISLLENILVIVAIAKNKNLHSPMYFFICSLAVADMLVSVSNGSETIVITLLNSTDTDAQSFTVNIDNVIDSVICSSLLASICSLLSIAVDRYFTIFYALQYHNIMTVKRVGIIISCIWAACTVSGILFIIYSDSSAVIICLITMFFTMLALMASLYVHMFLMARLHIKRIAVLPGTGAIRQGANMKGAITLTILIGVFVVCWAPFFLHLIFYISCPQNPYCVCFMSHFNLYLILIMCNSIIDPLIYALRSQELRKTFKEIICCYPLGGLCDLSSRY
A1 inh = inhibitors of the anti-apoptotic protein A1, read as caspase activation | 330,000 compounds, 0.066% hits | caspase activation, % (test concentration not listed) | MEF A1-2A-BIM cells, Caspase-Glo 3/7 luminescence, 3 h; percent of clofoctol response, vehicle zero;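 active means over half of replicate activation scores above 10%, or exactly half above 10 with the replicate mean above 10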
sPLA2-III inh = Blocks human group III sPLA2 activity. QFRET BODIPY PC-A2 liposome hydrolysis, fluorescence. inhibition, % at 12.2 µM. 370,000 compounds, 0.56% hits. AID 743126;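 active means inhibition above mean plus 3 SD of compounds lying within the high and low control bounds, cut at about 19% in these data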;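 further: 0% = median of test compound wells and 100% = no enzyme DMSO wells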
MC4R antag cAMP = blocks human MC4R cAMP signaling; P32245; MC4R-expressing cells, MTII-stimulated cAMP, LANCE TR-FRET; 360,000 compounds, 0.48% hits; inhibition, % at 6.5 µM;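 active means inhibition above its plate's cutoff, the mean of tested wells on that plate plus 3 SD, cut at about 29% in these data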;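 further: 0% = Melanotan II alone and 100% = Melanotan II plus saturating MCL0020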
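System – human MC4R-expressing U2OS cells · Also added – Melanotan II · Dosing – one concentration, 6.5 µM nominal · Timing – 30-min compound, 1-h challenge, 1-h detection, room temperature · Measured by – Eu-cAMP/anti-cAMP TR-FRET, emission 671 nm · Replicates – singlicate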
sPLA2 confirm = human GIII-sPLA2 inhibition, confirmation; shares compounds with sPLA2-III inh; recombinant hGIII-sPLA2, BODIPY PC-A2 QFRET fluorescence; inhibition, % at 12.2 µM; 2,000 compounds, 34% hits; AID 743280;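 active means mean inhibition across triplicates above the hit cutoff set in the earlier primary screen, cut at about 19% in these data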;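 further: 0% = enzyme with DMSO and 100% = DMSO wells lacking enzyme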
BODIPY interf = 535nm fluorescence interference, HGIII-sPLA2 counter-screen; 2,000 compounds, 8.5% hits; BODIPY FL product fluorescence interference, QFRET; shares compounds with sPLA2-III inh; inhibition, % at 12.2 µM; AID 743282;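 active means average inhibition above the solvent-only control mean plus 3 SD, cut at about 6% in these data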;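 further: 0% = DMSO with substrate plus product and 100% = DMSO with substrate alone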
BODIPY interf DR = interferes with 535nm fluorescence in dose response counter-screen; shares compounds with sPLA2-III inh; BODIPY FL product fluorescence interference, cell-free; IC50, µM; 240 tested, under 10 active; AID 743455;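 active means IC50 at or below 10 µM; inactive means IC50 above 10 µM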
* hit, by the source's call; x = no result shown. Sampled rows, rich in hits. Any-hit rate of the full collection: about 2.5%.

SMILES	NTR1 agonist	Exocytosis inh	MC4R barr agon	A1 inh	sPLA2-III inh	MC4R antag cAMP	sPLA2 confirm	BODIPY interf	others
COCc1ccc(C(=O)N(C)CC2CCCN(CCc3ccc(Cl)cc3)C2)o1 (stereo unspecified)	-0.2	-1.9	-2.3	1.4	-3.2	9.9	x	x
O=C(CCCCCn1c(=O)[nH]c2ccccc2c1=O)NC1CCCC1	x	x	x	x	4.2	x	x	x
COc1cc2c(cc1OC)CN(C(=O)c1cc(Cl)nc(Cl)c1)CC2	-0.2	-9.0	0.6	0.0	7.3	-3.7	x	x
CCOC(=O)Cn1c(=O)c2c(nc(N3CCCCC3)n2C)n(C)c1=O	0.6	3.2	-2.4	2.4	19.8*	-4.5	-3.3	-6.0
CCOC(=O)c1cc2sccc2n1CC(=O)Nc1ccc(OC)cc1OC	1.9	-1.0	2.3	0.1	20.9*	-2.9	-25.4	-17.9
COc1ccc(C2NC(=O)NC(C)=C2C(=O)OCC2CCCCC2)cc1OC (stereo unspecified)	-0.6	-19.3	-0.2	1.0	3.0	17.0	x	x
C[N+]1=C(N)N[C@@]2(C=C3CCCCC3n3c(=O)n(-c4ccccc4)c(=O)n32)C1 (stereo partly specified)	x	x	x	x	5.1	x	x	x
COC(=O)C1=NN(C(=O)c2ccccc2)C(O)(c2ccc([N+](=O)[O-])cc2)C1 (stereo unspecified)	0.3	-0.9	-4.7	-1.5	33.3*	1.4	56.6*	16.9*
O=C(NCCc1ccc(F)cc1)c1ccc(Sc2ccccc2Cl)c([N+](=O)[O-])c1	x	x	x	x	11.3	x	x	x
CN(C)c1cccc(C(=O)NNC(=S)NC2CC3CCC2C3)c1 (stereo unspecified)	2.0	-1.4	-2.4	0.0	19.6*	7.8	24.9*	3.3
C[C@H]1C(c2ccccc2F)O[C@]2(C[C@H](O)c3c(ccc4ccccc34)O2)C[C@@H]1O (stereo partly specified)	x	x	x	x	-28.0	x	x	x
C/C(=N\NC(=S)NCc1ccccc1)c1ccc2ccccc2c1	13.2	-0.5	0.4	0.4	19.3*	5.3	0.5	2.3
S=c1[nH]nc(-c2ccc(Cl)cc2Cl)n1Cc1ccccc1	-0.6	-2.0	-1.6	0.3	19.8*	0.2	28.1*	0.1	BODIPY interf DR=>122
CCOc1cc(CNc2ccc(N3CCOCC3)cc2)cc(Br)c1OCC	3.1	4.4	-2.7	-0.5	-5.1	-2.6	x	x
O=C(NNC(=S)Nc1cccc(C(F)(F)F)c1)c1ccccc1Cl	2.3	-2.1	-1.1	-0.3	23.8*	-0.8	24.1*	4.5
O=S(=O)(CS(=O)(=O)c1ccc(Br)cc1)c1ccc(Br)cc1	x	x	x	x	3.6	x	x	x
O=C(NN1C(=O)c2ccccc2NC1c1ccccn1)c1ccc([N+](=O)[O-])cc1 (stereo unspecified)	0.5	0.5	1.2	-0.4	24.9*	3.9	8.8	-4.8
Cc1ccc(CC#N)c(-c2c(CC#N)ccc(C)c2C)c1C	x	20.6	0.2	x	-11.1	4.5	x	x
O=C(NNC(=S)Nc1cccc(C(F)(F)F)c1)c1cccc(Cl)c1	15.3	2.0	0.4	-0.1	24.3*	16.5	33.3*	6.5*
CCC(SC1=N/C(=C/c2ccccc2)C(=O)N1c1ccccc1)C(=O)Nc1cc(C)on1 (stereo unspecified)	2.1	-2.1	-1.8	1.0	15.7	-2.9	x	x
CN(C(=O)CSc1ccc(S(=O)(=O)N2CCCCC2)cn1)c1ccccc1	-2.4	-2.2	-1.3	x	5.5	2.6	x	x
CCN(CC)CC(=O)Nc1cc(N(C)C)nc2ccccc12	1.0	9.6	1.0	-0.9	19.5*	4.3	10.7	-10.2
N#Cc1c(C(F)(F)F)cc(-c2ccco2)nc1SCc1ccccn1	5.3	-1.2	1.6	0.0	19.7*	8.2	6.3	-10.6
CCOC(=O)c1ccccc1Nc1cn(C(C)=O)c2ccccc12	5.8	3.3	1.6	0.6	7.9	-21.0	x	x
